Calls of active or inactive are those of the source. No cut-off for these calls is given here.
Key:
[1] = tested on: Saccharomyces cerevisiae; test: Inhibition of Saccharomyces cerevisiae alpha-glucosidase using p-nitro-phenyl-alpha-D-glucopyranoside as substrate at 200 uM preincubated with enzyme followed by substrate addition measured after 10 mins for every 2.5 to 5 mins relative to control
Outline: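 Sample mixed with baker's yeast alpha-glucosidase stock (0.11 U/ml in 50 mM PBS) and preincubated at 36 °C. pNPG stock (1.35 mM) then added, incubated 10 min at 36 °C, and absorbance at 405 nm read every 2.5–5 min. PBS replaced sample as control. % inhibition = [1 − (ΔAbs sample/ΔAbs control)] × 100; triplicates; IC50 from six-concentration dose-inhibition curve.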

[2] = Inhibition of Saccharomyces cerevisiae alpha-glucosidase using p-nitro-phenyl-alpha-D-glucopyranoside as substrate preincubated with enzyme followed by substrate addition measured after 10 mins for every 2.5 to 5 mins
[3] = tested on: Saccharomyces cerevisiae; test: Mixed type inhibition of Saccharomyces cerevisiae alpha-glucosidase using p-nitro-phenyl-alpha-D-glucopyranoside as substrate preincubated with enzyme followed by substrate addition measured after 10 mins by Lineweaver-Burk plot analysis
Outline: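 Baker's yeast α-glucosidase (stock 0.11 U/ml in 50 mM PBS) mixed with sample and incubated at 36 °C, then p-nitrophenyl-α-D-glucopyranoside added at various concentrations and incubated at 36 °C for 10 min. Initial velocity was taken as the rate of change of absorbance at 405 nm per min. Inhibition type was assigned from Lineweaver-Burk plots.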

[4] = tested on: Saccharomyces cerevisiae; test: Competitive inhibition of Saccharomyces cerevisiae alpha-glucosidase using p-nitro-phenyl-alpha-D-glucopyranoside as substrate preincubated with enzyme followed by substrate addition measured after 10 mins by Lineweaver-Burk plot analysis
Outline: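 Baker's yeast alpha-glucosidase (stock 0.11 U/ml in 50 mM PBS) with pNPG at various concentrations, 36 °C. Initial velocity taken as the per-minute change in 405 nm absorbance. Inhibition type assigned from Lineweaver-Burk plots at several inhibitor levels plus an uninhibited series.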

SMILES | inhibition [1] [%] | IC50 [2] [µM] | inhibition [3] | inhibition [4]
Nc1ncnc2c1ncn2[C@@H]1O[C@H](CO)[C@@H](O)[C@H]1O | 10.3 | – | – | –
O=C1C[C@@H](O[C@@H]2O[C@H](CO)[C@@H](O)[C@H](OC(=O)Cc3ccc(O)cc3)[C@H]2OC(=O)Cc2ccc(O)cc2)CO1 | 58.3 | 152 | – | –
COc1cc(-c2oc3cc(O)cc(O)c3c(=O)c2O)cc(O)c1OC | 57.4 | 154 | – | –
COc1cc(/C=C/CO)cc(OC)c1O[C@@H]1O[C@H](CO)[C@@H](O)[C@H](O)[C@H]1O | 1.8 | – | – | –
COC(=O)C[C@@H](CO)O[C@@H]1O[C@H](CO)[C@@H](O)[C@H](OC(=O)Cc2ccccc2)[C@H]1OC(=O)C(=O)c1ccc(O)cc1 | 56.6 | 165 | – | –
O=C(CO)c1c[nH]c2ccccc12 | 1.6 | – | – | –
CC1(C)C[C@@H](O)C[C@@]2(C)OC(=O)C=C12 | 6.4 | – | – | –
CC1(C)C[C@H](O)C[C@@]2(C)OC(=O)C=C12 | 8.8 | – | – | –
O=c1cc(-c2ccc(O)c(O)c2)oc2cc(O)cc(O)c12 [LUTEOLIN] | 99.6 | 39.8 | Active | –
CC(=O)/C=C/[C@]12O[C@@]1(C)C[C@@H](O)CC2(C)C | 17.6 | – | – | –
COc1cc(-c2cc(=O)c3c(O)cc(O)cc3o2)ccc1O | 56.9 | – | – | –
O=C(Cc1ccc(O)cc1)O[C@H]1[C@@H](O)[C@H](OC(=O)Cc2ccc(O)cc2)[C@H](OC(=O)Cc2ccc(O)cc2)[C@@H](O)[C@@H]1O | 77.6 | 61.2 | – | Active
C=C1C(=O)O[C@@H]2/C=C(\C)CC/C=C(\C(=O)O[C@@H]3O[C@H](CO)[C@@H](O)[C@H](O)[C@H]3O)CC[C@@H]12 | 13.1 | – | – | –
COC(=O)C[C@@H](CO)O[C@@H]1O[C@H](CO)[C@@H](O)[C@H](O)[C@H]1OC(=O)C(=O)c1ccc(O)cc1 | 56.6 | 165 | – | –
COc1cc([C@H](OC)[C@H](CO)Oc2c(OC)cc(-c3cc(=O)c4c(O)cc(O)cc4o3)cc2OC)ccc1O | 9.1 | – | – | –
COC(=O)C[C@@H](CO)O[C@@H]1O[C@H](CO)[C@@H](O)[C@H](OC(=O)Cc2ccccc2)[C@H]1OC(=O)Cc1ccc(O)cc1 | 59.7 | 150 | – | –
O=C1C[C@@H](O[C@@H]2O[C@H](CO)[C@@H](O)[C@H](O)[C@H]2OC(=O)Cc2ccc(O)cc2)CO1 | 57.6 | 181 | – | –
O=c1ccc2cc(O[C@@H]3O[C@H](CO)[C@@H](O)[C@H](O)[C@H]3O)c(O)cc2o1 | 1.8 | – | – | –
COc1cc(-c2cc(=O)c3c(O)cc(O)cc3o2)cc(OC)c1O [TRICIN] | 59.1 | 162 | – | –
C[C@H]1O[C@H](O[C@H]2[C@H](O)[C@@H](O)[C@@H](O[C@H]3[C@H](O)[C@@H](O)C(O)O[C@@H]3CO)O[C@@H]2CO)[C@H](O)[C@@H](O)[C@@H]1N[C@H]1C=C(CO)[C@@H](O)[C@H](O)[C@H]1O (stereo partly drawn) [ACARBOSE] | 51.8 | 180 | – | –
COc1cc([C@H](OC)[C@@H](CO)Oc2c(OC)cc(-c3cc(=O)c4c(O)cc(O)cc4o3)cc2OC)ccc1O | 13.2 | – | – | –
COC(=O)/C=C/c1ccc(O)c(O)c1 | 1.6 | – | – | –
O=C1C[C@@H](O[C@@H]2O[C@H](CO)[C@@H](O)[C@H](OC(=O)Cc3ccccc3)[C@H]2OC(=O)Cc2ccc(O)cc2)CO1 | 58.9 | 145 | Active | –
CC(=O)/C=C/C1=C(C)[C@@H](O)[C@@H](O)CC1(C)C | 11.5 | – | – | –
CC1=CC(=O)CC(C)(C)[C@@]1(O)/C=C/[C@@H](C)O[C@@H]1O[C@H](CO)[C@@H](O)[C@H](O)[C@H]1O | 13.7 | – | – | –
COc1cc(-c2cc(=O)c3c(O)cc(O)cc3o2)cc(OC)c1O[C@@H](CO)[C@@H](O)c1ccc(O)cc1 | 8.3 | – | – | –
CC1=CC(=O)CC(C)(C)[C@]1(O)/C=C/[C@@H](C)O[C@@H]1O[C@H](CO)[C@@H](O)[C@H](O)[C@H]1O | 9.4 | – | – | –
COc1cc(-c2cc(=O)c3c(O)cc(O)cc3o2)cc(OC)c1O[C@H](CO)[C@@H](O)c1ccc(O)cc1 | 8.7 | – | – | –
CC(=O)/C=C/C1=C(C)[C@@H](O)[C@@H](O[C@@H]2O[C@H](CO)[C@@H](O)[C@H](O)[C@H]2O)CC1(C)C | 0 | – | – | –
